# SMARCA2 act: activators of SMARCA2 function; MG213 cells, MMTV-luciferase reporter, dexamethasone, overnight; activation, % at 9.1 µM; 1% of 370,000 active; AID 652017; in the data active means activation above about 7.8%;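 further: 0% = vehicle wells and 100% = reference activator wells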
# MC4R ag barr: agonists of human melanocortin 4 receptor (MC4R) beta-arrestin | P32245 | AID 540308 | 0.98% of 360,000 active | activation, % at 8.9 µM | U2OS MC4R beta-arrestin complementation, luminescence; percent of melanotan II response, DMSO zero;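 active means activation above a per-plate cutoff, the mean activation of sample wells on that plate plus 3 SD, cut at about 8% in these data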
# ATG4B inhibitor: ATG4B (human) cysteine protease inhibition; Q9Y4P1; ATG4B cleavage of LC3-PLA2, NBD-HPC fluorescence, 1 h; inhibition, % at 8.33 µM; 0.51% of 340,000 active; AID 504462; in the data active means inhibition above about 40%
# Target sequence (Q9Y4P1 whole entry, looked up): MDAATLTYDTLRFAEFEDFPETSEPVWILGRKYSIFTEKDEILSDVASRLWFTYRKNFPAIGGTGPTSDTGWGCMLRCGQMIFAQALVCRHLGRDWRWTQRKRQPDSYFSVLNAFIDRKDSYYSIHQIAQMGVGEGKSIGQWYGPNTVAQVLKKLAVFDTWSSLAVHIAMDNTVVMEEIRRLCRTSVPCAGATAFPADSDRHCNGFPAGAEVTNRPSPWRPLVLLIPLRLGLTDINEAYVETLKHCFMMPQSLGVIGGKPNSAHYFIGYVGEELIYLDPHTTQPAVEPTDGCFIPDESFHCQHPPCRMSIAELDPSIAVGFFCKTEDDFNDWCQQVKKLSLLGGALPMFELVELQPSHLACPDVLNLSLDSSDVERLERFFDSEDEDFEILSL
# MC4R antag cAMP: blocks human MC4R cAMP signaling; P32245; MC4R-expressing cells, MTII-stimulated cAMP, LANCE TR-FRET; inhibition, % at 6.5 µM; 0.48% of 360,000 active; AID 540295;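 active means inhibition above its plate's cutoff, the mean of tested wells on that plate plus 3 SD, cut at about 29% in these data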;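 further: 0% = Melanotan II alone and 100% = Melanotan II plus saturating MCL0020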
#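 system = U2OS cells with stable human MC4R expression | also added = Melanotan II challenge after compound preincubation | dosing = one concentration, 6.5 µM nominal | incubation = compound 30 min, challenge 1 h, detection 1 h | measured by = TR-FRET with Eu-cAMP and labeled anti-cAMP, 671 nm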
# MPTP inh: blocks calcium-induced mitochondrial swelling. 1.4% of 360,000 active. isolated mouse mitochondria, Ca2+ swelling absorbance, 30 min. inhibition, % at 10 µM;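 active means inhibition of 50% or more, scaled per plate between neutral and stimulator controls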;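 further: 0% = DMSO wells given calcium and 100% = 1 mM EGTA wells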
# cAMP nonselect: U2OS forskolin cAMP inhibition counter-screen | 26% of 1,600 active | parental U2OS, LANCE TR-FRET | AID 602193 | shares compounds with MC4R antag cAMP | inhibition, % at 6.5 µM;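 active means mean inhibition over triplicates above the low-control well mean plus 3 SD, set per campaign, cut at about 13% in these data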;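 further: signal is single emission at 671 nm which falls as cellular cAMP rises; 0% = forskolin-stimulated wells and 100% = buffer without forskolin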
# MC4R cAMP antag: human MC4R cAMP antagonism confirmation; 27% of 1,600 active; MC4R-expressing cells, MTII-stimulated cAMP, TR-FRET; inhibition, % at 6.5 µM; shares compounds with MC4R antag cAMP; in the data active means inhibition above about 29%;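 further: 0% = agonist stimulated wells alone and 100% = agonist stimulated wells plus saturating reference antagonist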
# Numbers without * were called inactive; . = no result shown. Hits are enriched below; roughly 4.1% of the tested compounds scored in any of these assays.
SMILES,SMARCA2 act,MC4R ag barr,ATG4B inhibitor,MC4R antag cAMP,MPTP inh,cAMP nonselect,MC4R cAMP antag
CC1(C(=O)N/N=C/c2c(F)c(F)c(F)c(F)c2F)CC1(Cl)Cl (stereo not given),-4.2,-3.4,7.3,32.2*,4.4,11.2,54.5*
CCS(=O)(=O)N1Cc2ccccc2CC1C(=O)N(C)Cc1ccc(OC)c(F)c1 (stereo not given),-0.4,-0.4,6.6,33.6*,-0.3,-4.7,-14.0
CS(=O)(=O)N1CCN(c2ccccc2NC(=S)NC(=O)c2cccs2)CC1,-2.9,-0.5,0.6,29.5*,6.5,0.5,5.8
CC1(C)C(=O)Nc2ccccc2N1C(=O)COC(=O)c1cc(S(=O)(=O)N2CCOCC2)ccc1F,2.4,-1.8,-11.4,35.9*,-1.3,17.0*,45.8*
C[C@@H]1ON(C)[C@H]2C[C@H]3c4cc(-c5ccc(F)cc5)ccc4CCN3C[C@@H]12,-1.8,.,.,.,.,.,.
CCCCNC(=O)C1(C)CCCCCN1Cc1cccc2c(OC)cc(C(=O)OCC)cc12 (stereo not given),-4.1,-1.5,.,29.7*,-0.6,1.2,4.0
COc1ccc(OC)c2[nH]c(=O)c(CCNC(=O)C(=O)c3c(C)[nH]c4ccccc34)cc12,-1.4,1.2,-5.3,31.4*,1.6,3.2,3.7
NS(=O)(=O)c1cccc(NC(=O)c2cccc3c(Br)cccc23)c1,-2.1,0.6,-5.9,42.7*,2.8,3.2,7.3
Cc1ccc(O)c(NC(=O)c2noc3c2CCCCC3)c1,4.2,-1.6,3.4,30.8*,0.7,-3.2,-10.3
CCc1nc(SCC(=O)Nc2nc3c(s2)CCCC3)c2ccccc2n1,1.2,1.8,-0.2,32.6*,6.1,17.2*,46.6*
COC(=O)COc1ccc(S(=O)(=O)N2CCN(c3ccccc3)CC2)cc1,1.7,-2.5,5.4,50.0*,-0.9,13.7*,27.8
Cc1ccc(S(=O)(=O)N(C)CC(=O)OCC(=O)NC(=O)NC(C)C)cc1,0.9,-3.1,-9.6,29.2*,1.3,9.9,23.0
Cc1cc(C)cc(C(=O)OCCN(C)C2CN(Cc3cn(Cc4cccc(F)c4)nn3)S(=O)(=O)C2)c1 (stereo not given),-2.7,.,.,.,.,.,.
Cc1nc(-c2cccc(NC(=O)c3ccc(Cl)c(S(=O)(=O)N4CCCC4)c3)c2)cs1,-1.8,-1.3,.,31.4*,-0.4,4.4,-12.4
Cc1cc2nc[nH]c2cc1[N+](=O)[O-],-0.1,-0.2,1.7,28.7*,1.0,5.1,2.0
CN1Cc2nnn(Cc3ccccc3)c2-c2ccccc2S1(=O)=O,-2.6,.,.,.,.,.,.
COC[C@@H](O)[C@H]1OCc2cc(OC)ccc2[C@@H]1/C=C/c1ccccc1,-2.4,.,.,.,.,.,.
Fc1cccc2sc(Nc3nc4ccccc4s3)nc12,-0.3,1.3,-13.7,10.2,39.3,.,.
CCOC(=O)N1CCN(C(=O)C[C@H]2C[C@@]3(C(=O)OC)C(=C[C@H](C(C)C)O[C@@H]3C3CC3)N(Cc3ccc(Cl)cc3Cl)C2=O)CC1,-1.6,.,.,.,.,.,.
CC(C)(C)C(=O)COC(=O)CNC(=O)c1ccc(Oc2ccccc2)cc1,-3.0,-1.1,-12.8,28.6*,-2.2,12.8,21.0
FC(F)(F)c1cnc(Oc2cccc3ccccc23)c(Cl)c1,-3.7,1.7,1.9,29.4*,0.0,-2.0,-5.8
COC(=O)C1=C(C(=O)OC)SC2(S1)C(C(=O)OC)=C(C(=O)OC)SC1=C2c2cc(C)cc(C)c2NC1(C)C,-0.5,-1.6,-16.6,53.5*,-1.4,15.0*,39.9*
CCn1c(CO)nc2c1c(=O)[nH]c(=O)n2Cc1ccccc1,0.1,-2.1,2.0,31.1*,-0.1,0.4,1.9
O=C(CCl)c1ccc2c(c1)CCN2C(=O)C1CCCCC1,-0.7,-2.7,1.1,30.2*,-3.6,4.1,23.4
O=C(C1CCN(c2ncnc3c2nc2n3CCCCC2)CC1)N1CCN(c2ccccc2F)CC1,-0.5,-3.1,12.9,8.1,-0.5,.,.
SMILES,SMARCA2 act,MC4R ag barr,ATG4B inhibitor,MC4R antag cAMP,MPTP inh,cAMP nonselect,MC4R cAMP antag
Cc1ccc(C(=O)Nc2nccs2)cc1,5.3,-2.2,-10.3,0.4,-0.5,.,.
CCSC1=C(C#N)C(CC(C)C)C2=C(CCCC2=O)N1 (stereo not given),-3.5,-2.1,-1.6,34.1*,4.5,0.5,14.4
Cc1cc(NC(=O)CSc2nc(-c3ccccc3)c(C#N)c(=O)[nH]2)no1,-0.4,1.9,4.7,34.5*,-1.0,26.3*,50.0*
COCCN1Cc2cc(C(=O)OC)c3c(c2C1=O)c1cc(OC)ccc1n3C(=O)c1ccccc1,-5.4,.,.,.,.,.,.
CCOC(=O)CC1C(=O)NCCN1C(=S)Nc1ccccc1 (stereo not given),-1.7,1.7,2.0,28.6*,-1.2,-7.4,-22.5
CSCCC(NC(=O)c1ccc([N+](=O)[O-])cc1Cl)C(=O)OCC(=O)C12CC3CC(CC(C3)C1)C2 (stereo not given),-1.6,1.9,1.9,33.1*,6.0,-3.2,1.8
Cc1ccc(C2NC(=O)c3n[nH]c(C)c32)cc1 (stereo not given),-2.5,.,.,.,.,.,.
COC(=O)[C@H](CC(C)C)N(CCCc1cn(CC2CCCCC2)nn1)S(=O)(=O)c1ccc(F)cc1Br,-3.9,.,.,.,.,.,.
CC1C/C(=C/c2ccncc2)C(=O)/C(=C/c2ccncc2)C1 (stereo not given),-9.8,-0.9,7.9,31.0*,11.8,28.7*,30.2*
O=c1c2c(nc3cc(-c4ccc(F)cc4)[nH]n13)CCCC2,1.4,-0.1,-8.6,-2.6,-2.8,.,.
COc1ccc(NC(=O)c2cc([N+](=O)[O-])ccc2N2CCN(C)CC2)cc1,0.6,1.1,1.4,28.9*,-3.2,-0.7,2.1
COc1ccccc1CNC(=O)N(CCc1c(C)[nH]c2ccccc12)Cc1cccs1,-7.0,.,.,.,.,.,.
CS(=O)(=O)Cc1cccc(C(=O)NC2CCSc3ccccc32)c1 (stereo not given),-0.3,0.8,1.7,32.5*,0.9,4.6,-1.5
CC(C)CNC(=O)OCc1cn(Cc2ccccc2F)nn1,-0.8,.,.,.,.,.,.
S=C(NCc1cccc(Cl)c1)OC1CCC12CCC(c1ccccc1)CC2 (stereo not given),-1.7,.,.,.,.,.,.

# Compound activity (PubChem BioAssay)
